Data taken from ChEMBL document CHEMBL5120833, “Structure-based design of novel donepezil-like hybrids for a multi-target approach to the therapy of Alzheimer's disease” (Eur J Med Chem, 2022).

Columns and labels:
Cholinesterase [1] = target: T1, Cholinesterase (Homo sapiens, UniProt P06276); test: Inhibition of human BuChE at 10 uM by Ellman's spectrophotometric method
Outline: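 Percent inhibition of human BChE at a fixed 10 μM inhibitor concentration, by modified Ellman spectrophotometric assay in 96-well format. Incubations were run in duplicate. Values are the mean ± SEM of three independent experiments.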

Acetylcholinesterase [2] = target: T2, Acetylcholinesterase (Homo sapiens, UniProt P22303); test: Inhibition of human AChE by Ellman's spectrophotometric method
[3] = target: Amyloid-beta precursor protein (Homo sapiens) (UniProt P05067); test: Inhibition of amyloid beta (1 to 40) (unknown origin) aggregation at 100 uM incubated for 2 hrs by Thioflavin T based fluorometric assay
Outline: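 Aβ40 (30 µM final) co-incubated with inhibitor (100 µM final) in PBS pH 7.4 containing 2% HFIP, 2 h at 25 °C. Thioflavin T (25 µM) then added and fluorescence read. Run in triplicate, reported as mean ± SEM.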

[4] = Cytotoxicity against human HepG2 cells assessed as inhibition of cell viability incubated for 24 hrs by MTT assay; type: toxicity, cell-based
Outline: (§1)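 Cells from ATCC; SH-SY5Y grown in 1:1 MEM/Ham's F12, HepG2 in MEM with NEAA, both with 10% heat-inactivated FBS, glutamine, penicillin-streptomycin, 37 °C, 5% CO2. Seeded 10,000-25,000 cells/well, next day exposed to half-log serial dilutions (100 µM to 100 nM) in 1% DMSO final, with untreated controls. After 24 or 48 h, MTT 0.5 mg/mL for 3–4 h at 37 °C; formazan dissolved in DMSO/EtOH 1:1, absorbance 570 nm.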

[5] = Cytotoxicity against human SH-SY5Y cells assessed as inhibition of cell viability incubated for 24 hrs by MTT assay; type: toxicity, cell-based; outline: as §1
[6] = target: T3, Fatty-acid amide hydrolase 1 (Homo sapiens, UniProt O00519); test: Inhibition of human recombinant FAAH using AMC-AA as substrate preincubated with enzyme for 10 mins followed by substrate addition for 2 hrs by fluorometric analysis
T3 sequence (O00519 whole entry): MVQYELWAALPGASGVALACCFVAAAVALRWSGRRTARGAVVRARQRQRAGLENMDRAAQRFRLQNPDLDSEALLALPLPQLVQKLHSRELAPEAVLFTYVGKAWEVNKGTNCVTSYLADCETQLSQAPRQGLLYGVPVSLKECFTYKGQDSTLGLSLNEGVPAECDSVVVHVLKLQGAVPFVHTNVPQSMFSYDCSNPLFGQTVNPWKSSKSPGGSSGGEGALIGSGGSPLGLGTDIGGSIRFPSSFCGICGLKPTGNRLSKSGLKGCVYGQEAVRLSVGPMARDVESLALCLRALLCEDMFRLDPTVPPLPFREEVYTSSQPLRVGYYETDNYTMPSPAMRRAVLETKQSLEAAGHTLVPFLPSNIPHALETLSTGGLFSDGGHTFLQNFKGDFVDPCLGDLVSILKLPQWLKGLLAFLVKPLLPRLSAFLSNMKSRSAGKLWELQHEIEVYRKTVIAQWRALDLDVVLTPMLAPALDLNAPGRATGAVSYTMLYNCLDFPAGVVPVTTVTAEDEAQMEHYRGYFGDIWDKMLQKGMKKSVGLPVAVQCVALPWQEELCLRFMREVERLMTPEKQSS
Outline: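 Human recombinant FAAH preincubated with inhibitor at several concentrations for 10 min at room temperature with orbital shaking in Tris-HCl 125 mM, Na2EDTA 1 mM, pH 9.0. AMC-AA substrate (5 µM final) added, then 2 h at 37 °C with fluorescence read every 30 s (ex 340, em 450 nm). Percent inhibition taken against no-inhibitor and no-enzyme wells. IC50 given as mean ± SEM of at least two independent triplicate runs.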

[7] = Cytotoxicity against human HepG2 cells assessed as inhibition of cell viability incubated for 48 hrs by MTT assay; type: toxicity, cell-based; outline: as §1
[8] = Cytotoxicity against human SH-SY5Y cells assessed as inhibition of cell viability incubated for 48 hrs by MTT assay; type: toxicity, cell-based; outline: as §1
Cholinesterase [9] = target: T1, Cholinesterase; test: Inhibition of human BuChE by Ellman's spectrophotometric method
Outline: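 Human BChE, modified Ellman spectrophotometric assay in 96-well format. Incubations were run in duplicate. IC50 was determined for inhibitors giving >60% inhibition, from seven final concentrations (10⁻⁵ to 10⁻¹¹ M) diluted in work buffer from a 1000 μM DMSO stock. Values are the mean ± SEM of three independent experiments.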

Acetylcholinesterase [10] = target: T2, Acetylcholinesterase; test: Potency index, ratio of donepezil IC50 to test compound IC50 for inhibition of human AChE by Ellman's spectrophotometric method
Homo sapiens = species: Homo sapiens; test: Selectivity index, ratio of IC50 for human BuChE to IC50 for human AChE

T1 sequence (P06276 whole entry): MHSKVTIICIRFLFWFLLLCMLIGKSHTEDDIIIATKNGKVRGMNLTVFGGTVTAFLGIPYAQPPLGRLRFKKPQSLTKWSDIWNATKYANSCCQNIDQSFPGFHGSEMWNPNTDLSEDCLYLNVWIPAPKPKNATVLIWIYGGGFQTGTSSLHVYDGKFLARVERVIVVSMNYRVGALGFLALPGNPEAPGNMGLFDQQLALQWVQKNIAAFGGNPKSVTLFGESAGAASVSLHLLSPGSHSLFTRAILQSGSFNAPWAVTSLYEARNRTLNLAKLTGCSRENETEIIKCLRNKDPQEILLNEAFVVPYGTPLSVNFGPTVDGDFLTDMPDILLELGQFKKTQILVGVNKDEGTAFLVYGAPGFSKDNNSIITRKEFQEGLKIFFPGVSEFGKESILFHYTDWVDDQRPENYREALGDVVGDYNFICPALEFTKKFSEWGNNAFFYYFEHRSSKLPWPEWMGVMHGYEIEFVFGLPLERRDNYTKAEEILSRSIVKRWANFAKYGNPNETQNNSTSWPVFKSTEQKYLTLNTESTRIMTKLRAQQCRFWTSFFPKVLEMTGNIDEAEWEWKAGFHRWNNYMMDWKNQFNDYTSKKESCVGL
T2 sequence (P22303 whole entry): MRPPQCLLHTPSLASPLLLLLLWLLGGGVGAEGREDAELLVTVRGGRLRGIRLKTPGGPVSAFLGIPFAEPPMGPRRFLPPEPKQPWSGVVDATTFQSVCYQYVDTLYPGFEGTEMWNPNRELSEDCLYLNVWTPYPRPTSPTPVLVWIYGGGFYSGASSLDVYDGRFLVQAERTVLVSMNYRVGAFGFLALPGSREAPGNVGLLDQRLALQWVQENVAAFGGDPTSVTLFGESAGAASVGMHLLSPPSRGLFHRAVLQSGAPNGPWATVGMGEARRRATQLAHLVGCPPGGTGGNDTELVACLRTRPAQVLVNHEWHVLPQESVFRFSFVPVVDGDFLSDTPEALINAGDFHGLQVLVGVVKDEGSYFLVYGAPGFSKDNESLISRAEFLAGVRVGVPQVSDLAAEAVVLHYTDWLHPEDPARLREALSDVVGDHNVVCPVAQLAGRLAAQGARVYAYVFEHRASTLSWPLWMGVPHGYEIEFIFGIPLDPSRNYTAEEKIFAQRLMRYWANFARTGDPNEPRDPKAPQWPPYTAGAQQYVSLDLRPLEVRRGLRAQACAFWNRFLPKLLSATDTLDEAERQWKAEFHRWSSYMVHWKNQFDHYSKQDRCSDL
Sequence of Amyloid-beta precursor protein (Homo sapiens) (P05067 whole entry): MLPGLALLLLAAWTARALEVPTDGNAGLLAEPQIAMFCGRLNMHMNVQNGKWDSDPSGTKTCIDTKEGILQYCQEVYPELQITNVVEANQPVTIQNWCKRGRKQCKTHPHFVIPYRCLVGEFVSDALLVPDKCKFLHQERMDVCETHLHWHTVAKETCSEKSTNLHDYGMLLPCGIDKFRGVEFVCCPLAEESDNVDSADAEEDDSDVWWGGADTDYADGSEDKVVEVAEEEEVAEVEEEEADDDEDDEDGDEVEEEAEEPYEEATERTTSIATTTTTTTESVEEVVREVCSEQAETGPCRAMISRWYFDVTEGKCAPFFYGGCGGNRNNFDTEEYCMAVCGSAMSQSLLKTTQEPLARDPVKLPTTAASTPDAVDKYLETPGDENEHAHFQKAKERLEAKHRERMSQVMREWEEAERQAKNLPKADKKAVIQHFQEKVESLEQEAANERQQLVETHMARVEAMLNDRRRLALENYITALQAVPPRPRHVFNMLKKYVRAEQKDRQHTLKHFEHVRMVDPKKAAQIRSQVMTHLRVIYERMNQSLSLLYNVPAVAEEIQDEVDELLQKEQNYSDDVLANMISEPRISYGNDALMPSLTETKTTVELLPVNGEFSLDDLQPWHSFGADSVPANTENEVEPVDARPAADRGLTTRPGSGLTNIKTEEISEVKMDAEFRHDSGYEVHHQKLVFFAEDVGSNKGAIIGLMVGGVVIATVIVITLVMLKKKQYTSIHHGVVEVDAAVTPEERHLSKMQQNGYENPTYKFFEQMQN

Compound | inhibition (Cholinesterase [1]) [%] | IC50 (Acetylcholinesterase [2]) [µM] | inhibition [3] [%] | IC50 at 24 h [4] [µM] | IC50 at 24 h [5] [µM] | IC50 [6] [µM] | IC50 at 48 h [7] [µM] | IC50 at 48 h [8] [µM] | IC50 (Cholinesterase [9]) [µM] | Ratio IC50 (Acetylcholinesterase [10]) | Ratio IC50 (Homo sapiens)
O=C(COc1ccc(CCc2ccccc2)cc1)NCCN1CCN(Cc2ccccc2)CC1 | 45 | 0.9 | 30 | 41.6 | 27.8 | 16.8 | 15.8 | 34.8 |  |  | 
O=C(COc1ccc(Cc2ccccc2)cc1)NCCN1CCN(Cc2ccccc2)CC1 | 29 | 0.993 |  |  |  | 23.6 |  |  |  |  | 
O=C(COc1ccc(Cl)cc1)NCC1CCN(Cc2ccccc2)CC1 |  | 1.68 | 30 | > 100 | > 100 | 20.9 | > 100 | > 100 | 5.61 |  | 
O=C(COc1cc(F)ccc1[N+](=O)[O-])NCCN1CCN(Cc2ccccc2)CC1 |  | 0.0028 |  | > 100 | > 100 | 49.6 | > 100 | > 100 | 5.01 | 6 | 1790
O=C(COc1ccc([N+](=O)[O-])cc1)NCCN1CCN(Cc2ccccc2)CC1 |  | 0.042 | 30 |  |  | 43.9 |  |  |  |  | 
Cc1cc(Br)cc(C)c1OCC(=O)NCCN1CCN(Cc2ccccc2)CC1 |  | 0.09 |  |  |  | 40.8 |  |  | 4.1 |  | 
O=C(COc1ccc(Cl)cc1[N+](=O)[O-])NCC1CCN(Cc2ccccc2)CC1 |  | 0.122 |  |  |  | 23.3 |  |  | 4.7 |  | 
O=C(COc1ccc([N+](=O)[O-])cc1)NCC1CCN(Cc2ccccc2)CC1 | 24 | 0.509 |  |  |  | 28.5 |  |  |  |  | 
O=C(COc1ccc(Cc2ccccc2)cc1)NCC1CCN(Cc2ccccc2)CC1 | 37 | 1.27 |  |  |  | 21.9 |  |  |  |  | 
O=C(COc1ccccc1C(F)(F)F)NCCN1CCN(Cc2ccccc2)CC1 |  | 0.136 |  |  |  | 55.1 |  |  | 0.503 |  | 
